Results on one compound are retold here after ChEMBL document CHEMBL4196106, “From Naproxen Repurposing to Naproxen Analogues and Their Antiviral Activity against Influenza A Virus” (J Med Chem, 2018).

Data set [1] can be described thus: Binding affinity to Influenza A virus nucleoprotein by surface plasmon resonance analysis.
The target of data set [2] is PA/PB1 (Influenza A virus (A/Puerto Rico/8/1934(H1N1)), UniProt P03431+P03433). The experiment in a line: Binding affinity to biotin labelled Influenza A virus polymerase acidic protein (1 to 27 residues) by surface plasmon resonance analysis. Type of data set: protein assay. Put shortly:
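Biotinylated PA(1-27) was captured on the chip at about 1500 RU, with a scrambled peptide on the same chip at similar RU. NP (12–2500 nM), alone or as NP-DNA complex, was injected with or without compound up to 50 µM. Running buffer was 20 mM Tris-HCl pH 7.4, 300 mM NaCl, 0.005% P20, at 25 °C and 30 µl/min. Regeneration used guanidinium chloride then 10 mM NaOH.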

Data set [3] deals with Influenza A virus. The data set is described as follows: Antiviral activity against Influenza A virus (A/WSN/1933(H1N1)) infected in MDCK cells at MOI of 2 assessed as decrease in viral load after 18 hrs by immunofluorescence analysis. Type of data set: functional, organism-based. Put shortly:
(§1)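 MDCK or A549 cells, 0.32 x 10^6 per well, were held 24 h serum-free to 80% confluence and then infected at MOI 2. Compound (0.1–500 µM) or vehicle was added right after virus adsorption. At 18 h, viral NP was read by immunofluorescence and corrected for cell number by DAPI. Runs were in triplicate, repeated at least twice, and IC50 came from a dose-response fit.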

Data set [4] can be described thus: Selectivity index, ratio of CC50 for MDCK cells to IC50 for Influenza A virus (A/WSN/1933(H1N1)) infected in MDCK cells at MOI of 2 after 18 hrs. Format: toxicity, cell-based. The conditions noted are these: dog, read-out: Ratio CC50/IC50.
Data set [5] deals with Influenza A virus. The data set is described as follows: Antiviral activity against Influenza A virus (A/Udorn/1972 (H3N2)) infected in human A549 cells assessed as decrease in viral load after 18 hrs by immunofluorescence analysis. As to conditions: A549, 18 h. Format: functional, organism-based. In outline:
as §1

Data set [6] relates to Influenza A virus. The experiment in a line: Potency index, ratio of naproxen IC50 to compound IC50 for Influenza A virus (A/WSN/1933(H1N1)) infected in MDCK cells at MOI of 2 after 18 hrs by immunofluorescence analysis. Format: functional.
The test system of data set [7] is Influenza A virus. The data set is described as follows: Antiviral activity against Influenza A virus (A/Udorn/1972 (H3N2)) infected in MDCK cells at MOI of 2 assessed as decrease in viral load after 18 hrs by immunofluorescence analysis. Type of data set: functional, organism-based. Put shortly: as §1
The subject of data set [8] is Influenza A virus. The data set is described as follows: Antiviral activity against Influenza A virus (A/Udorn/1972 (H3N2)) infected in MDCK cells at MOI of 0.2 assessed as decrease in viral load after 18 hrs by immunofluorescence analysis. Format: functional, organism-based.
The subject of data set [9] is Influenza A virus. The data set is described as follows: Antiviral activity against Influenza A virus (A/Puerto Rico/8/1934(H1N1)) infected in C57BL/6J mouse assessed as decrease in viral load in bronchoalveolar lavage at 8 mg/mouse/day, ip qd treated up to day 2 starting at 5 to 10 mins post infection relative to control. Type of data set: functional. Put shortly: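 Female C57BL/6J mice, 5–6 weeks old, were anaesthetised with ketamine/xylazine (43/5 mg/kg) and inoculated intranasally with A/PR/8/34 at 500 PFU. Treatment was i.p. once daily on days 0, 1 and 2, starting 5–10 min after inoculation; 1 mg/mouse is 50 mg/kg and 8 mg/mouse is 400 mg/kg. BAL infectious titre was measured by plaque assay against saline-treated mice.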

For the compound `COc1ccc2cc(-c3c(C(=O)[O-])cccc3C(=O)[O-])ccc2c1.[Na+].[Na+]`, the Ki in data set [1] came to 0.097 µM; in data set [2] it was 30 µM. For the same compound, the IC50 in data set [3] amounted to 19 µM; in data set [5] it was 25 µM; in data set [7], 20 µM; in [8] it was 7 µM. Moreover, the selectivity ratio at 18 h in data set [4] amounted to 684. In addition, the “Ratio IC50” value in data set [6] is 5. Besides, the “fold change (FC)” value in data set [9] was 120.
